# Bioassay records: PubChem BioAssay, several laboratories
# GPR7 antag: blocks human GPR7 receptor signaling; inhibition, % at 4.4 µM; GPR7-expressing cells, fluorescence antagonist assay; 290,000 compounds, 1.1% hits; P48145; AID 1861; in the data active means inhibition above about 16%, passing the limit was not always enough;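 further: cells stimulated with the agonist NPW; 0% = agonist with vehicle and 100% = vehicle without agonist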
# T cell HTS: modulates CD8 T cell binding to vesicles; 330,000 compounds, 0.068% hits; 2C CD8+ T cell-vesicle binding, flow cytometry; hits give low values; AID 2052; response (vesicle binding), % at 7 µM;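 active means response, share of CD8 T cells binding vesicles, and their 90th percentile fluorescence all below set limits, cut at about 80% in these data, passing the limit was not always enough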;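 further: values below 100% mean blocked vesicle binding to the CD8+ T cells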
#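 Read-out – percent CD8+ FL2 mean versus row control · System – murine 2C transgenic CD8+ T lymphocytes · Times – 1.5 h cell–vesicle binding at 37 °C, then 20 min icy labelling · Control set – naked vesicles low, QL9 vesicles with vehicle high · Detection – cytometric PE anti-B7-1 and Alexa647 anti-CD8 signals after 1% paraformaldehyde fixation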
# p-CIP stab down: compounds decreasing mouse p/CIP protein stability | F442A p/CIP-EGFP cells, EGFP fluorescence, 16 h | decrease of EGFP signal, % at 10 µM | 290,000 compounds, 0.01% hits | AID 1984;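 active means EGFP signal decrease of at least 30% at 10 µM or well 3 SD below plate mean, unless failing retest; inactive means the rest, including hits failing retest or dose response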
# Target sequence (Q05BA5 1-1403): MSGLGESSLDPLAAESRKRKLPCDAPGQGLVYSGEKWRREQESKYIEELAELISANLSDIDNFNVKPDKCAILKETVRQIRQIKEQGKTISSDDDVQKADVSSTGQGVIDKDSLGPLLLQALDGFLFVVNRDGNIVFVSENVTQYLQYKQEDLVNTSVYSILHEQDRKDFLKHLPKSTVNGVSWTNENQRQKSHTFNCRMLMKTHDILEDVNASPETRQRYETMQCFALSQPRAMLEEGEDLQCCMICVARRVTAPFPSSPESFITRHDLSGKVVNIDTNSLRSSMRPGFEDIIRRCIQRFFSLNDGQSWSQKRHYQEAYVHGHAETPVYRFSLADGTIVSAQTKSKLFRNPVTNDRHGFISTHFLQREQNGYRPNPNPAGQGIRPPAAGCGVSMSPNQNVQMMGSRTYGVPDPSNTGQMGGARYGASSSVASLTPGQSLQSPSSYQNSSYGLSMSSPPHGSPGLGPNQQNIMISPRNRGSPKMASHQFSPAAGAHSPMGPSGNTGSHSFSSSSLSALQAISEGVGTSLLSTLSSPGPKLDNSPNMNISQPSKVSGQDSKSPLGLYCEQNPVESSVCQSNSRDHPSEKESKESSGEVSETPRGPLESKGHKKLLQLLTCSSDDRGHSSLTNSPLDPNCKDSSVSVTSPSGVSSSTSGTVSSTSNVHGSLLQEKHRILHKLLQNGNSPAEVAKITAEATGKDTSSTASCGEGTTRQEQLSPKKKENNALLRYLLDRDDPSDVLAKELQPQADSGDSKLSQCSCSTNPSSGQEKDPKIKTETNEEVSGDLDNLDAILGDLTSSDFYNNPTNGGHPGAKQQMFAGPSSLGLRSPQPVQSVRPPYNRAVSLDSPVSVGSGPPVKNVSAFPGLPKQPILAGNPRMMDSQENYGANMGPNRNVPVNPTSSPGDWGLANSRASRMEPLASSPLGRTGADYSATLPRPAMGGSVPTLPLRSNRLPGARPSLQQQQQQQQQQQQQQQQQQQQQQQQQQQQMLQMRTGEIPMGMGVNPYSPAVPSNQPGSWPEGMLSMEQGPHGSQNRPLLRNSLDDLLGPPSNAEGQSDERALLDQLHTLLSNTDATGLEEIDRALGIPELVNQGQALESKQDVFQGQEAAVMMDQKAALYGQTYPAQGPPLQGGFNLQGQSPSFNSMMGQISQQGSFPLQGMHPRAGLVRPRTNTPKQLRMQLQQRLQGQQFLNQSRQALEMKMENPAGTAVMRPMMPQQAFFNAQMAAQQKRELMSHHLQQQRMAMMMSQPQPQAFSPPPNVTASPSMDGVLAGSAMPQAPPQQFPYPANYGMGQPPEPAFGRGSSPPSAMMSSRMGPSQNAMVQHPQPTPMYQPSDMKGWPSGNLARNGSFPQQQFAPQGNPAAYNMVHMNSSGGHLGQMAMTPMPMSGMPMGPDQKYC
# DSG3 Ab inh: human desmoglein-3 autoantibody binding inhibition; P32926; DSG3-coupled beads, scFv-anti-DSG3-GFP binding, flow cytometry; hits give low values; binding (percent of control), % at 10 µM; 310,000 compounds, 0.48% hits;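 active means binding more than 3 SD below its plate's average and above zero; inconclusive means below that plate limit but binding exactly zero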;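 further: hits lower antibody fragment binding to DSG3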
# CHT PAM: allosterically activates the human high affinity choline transporter | Q9GZV3 | CHT-expressing cells, membrane potential dye, choline EC20; hits give high values; LV-AA mutant CHT in HEK293 cells | B-score at 10 µM | 310,000 compounds, 0.49% hits | AID 488977;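 active means initial fluorescence not abnormally high and integrated response B-score, plate-corrected, over 3 SD above library mean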
# CHT block: inhibits the human high affinity choline transporter | Q9GZV3 | CHT-expressing cells, membrane potential dye, choline response; hits give low values | B-score at 10 µM | 310,000 compounds, 0.86% hits | AID 488975;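 active means B-score over 3 SD under the library average, and starting fluorescence ratio not unusually high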;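 further: choline stimulus applied at its EC90 after an EC20 pre-addition; B-score computed on integrated fluorescence ratio after choline addition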
# GPR7 antag conf: human GPR7 antagonism, confirmation assay. AID 1952. 2,400 compounds, 52% hits. inhibition, % at 4.4 µM. GPR7-expressing cells, calcium fluorescence antagonist mode. shares compounds with GPR7 antag; in the data active means inhibition above about 24%;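 further: stimulated with the GPR7 agonist NPW; 0% = agonist plus vehicle and 100% = vehicle alone without agonist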
# MCHR1 antag: MCHR1 (human) antagonism in GPR7 counter-screen | shares compounds with GPR7 antag | MCHR1-expressing cells, fluorescence antagonist assay | inhibition, % at 4.4 µM | 2,400 compounds, 62% hits; in the data active means inhibition above about 22%;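 further: 0% = vehicle with agonist and 100% = vehicle without agonist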
# * hit, by the source's call; i = inactive; ? = inconclusive; . = no result shown. Most compounds without a hit are left out; they make up all but 2.3% or so of the library.
SMILES,GPR7 antag,T cell HTS,p-CIP stab down,DSG3 Ab inh,CHT PAM,CHT block,GPR7 antag conf,MCHR1 antag
CCOC(=O)Cn1cc(/C=N/NC(=O)c2cc3ccccc3o2)c2ccccc21,26*,459,-13,.,i,i,-5,28*
O=C(C(=O)N1CCN(Cc2ccccc2)CC1)c1c[nH]c2ccccc12,.,302,.,99,i,i,.,.
CCCCN(C(=O)c1ccccc1OCc1ccc(F)cc1)c1c(N)n(CCC)c(=O)[nH]c1=O,30*,655,-9,110,i,i,16,9
C=CCN(CC(=O)Nc1c(C)cccc1CC)C(=O)SCCC,27*,376,-18,101,i,i,20,18
CCOC(=O)c1cc2[nH]c3ccccc3c2[n+](-c2ccc([N+](=O)[O-])cc2)c1N,0,239,-4,106,i,i,.,.
CCCNC(=O)C[C@H]1C[C@H]2c3cc(NC(=O)Nc4ccc(F)cc4)ccc3O[C@H]2[C@@H](CO)O1,.,.,.,99,.,.,.,.
Cc1ccc(-n2nnnc2SCC(=O)Nc2ccc3c(c2)OCCO3)cc1C,21*,400,-8,110,i,i,9,5
O=C(COC(=O)c1cccc(OC(F)F)c1)Nc1cc(S(=O)(=O)N2CCCC2)ccc1Cl,.,.,.,107,.,.,.,.
COc1ccc(NC(=O)c2cc(S(=O)(=O)N3CCCCC3)ccc2C)cc1S(=O)(=O)N1CCOCC1,.,.,.,77,.,.,.,.
CC(N)C(=O)NC(CO)C(O)C(N)C=O (centres undefined),.,.,.,117,.,.,.,.
O=C(Oc1ccc2c(c1)OCO2)c1ccc(F)cc1Cl,22*,440,-11,108,i,i,18,13
CCCCn1c(NS(=O)(=O)c2ccccc2)c(S(=O)(=O)c2ccc(C)cc2)c2nc3ccccc3nc21,31*,345,-9,90,i,i,35*,41*
O=C(OCc1ccccc1)N1CCC2CC1c1cc(-c3ccc4c(c3)OCO4)ccc12 (centres undefined),.,.,.,103,.,.,.,.
COc1ccc(Cl)c(N2CCN(CCCNC(=O)Nc3ccc(C)cc3)CC2)c1,31*,238,-9,?,i,i,22,42*
O=C(O)C1C=CCC(C(=O)O)C1 (centres undefined),.,.,.,103,.,.,.,.
Cc1nnc(N/N=C/c2c[nH]c3ccccc23)[nH]c1=O,29*,134,1,86,i,i,-10,2
C#CCOCCOCCOCCNc1nc(N2CCN(C(=O)[C@H](Cc3ccc(O)cc3)n3cc([C@@H](N)CC(C)C)nn3)CC2)nc(N2CCN(C(=O)[C@H](Cc3ccc(O)cc3)n3cc([C@@H](N)CC(C)C)nn3)CC2)n1,31*,.,-3,.,i,i,-7,5
COc1ccccc1C(=O)NCC(=O)N(C)Cc1nc2ccccc2c(=O)[nH]1,.,.,.,100,.,.,.,.
Cc1ccc(CN(Cc2cc3cc4c(cc3[nH]c2=O)OCCO4)Cc2nnnn2Cc2ccco2)cc1,-1,532,-28,102,i,i,.,.
Cc1cc(C)c(NC(=O)CN2CCN(C)CC2)c(C)c1,.,244,-8,105,i,i,.,.
O=C(c1nc2ccc(Cl)cn2c1CN1CCC[C@H]1CO)N1CCc2ccccc2C1,.,.,.,110,.,.,.,.
CN1C(=O)C(CC(=O)Nc2ccc(F)cc2)N(CCCc2ccccc2)C1=S (centres undefined),26*,378,-7,103,i,i,24*,41*
COc1ccc(CC(=O)NC(=S)Nc2ccc(S(=O)(=O)NC(C)(C)C)cc2)cc1,49*,450,-9,110,i,i,72*,70*
O=C(Nc1ccc(S(=O)(=O)N2CCCC2)cc1)c1ccc(CN2CCc3ccccc3C2)cc1,28*,338,-12,104,i,i,47*,63*
CCCCn1c(N)c(N(CC(C)C)C(=O)c2cccc(S(=O)(=O)N(CC)c3ccccc3)c2)c(=O)[nH]c1=O,.,.,.,102,.,.,.,.
SMILES,GPR7 antag,T cell HTS,p-CIP stab down,DSG3 Ab inh,CHT PAM,CHT block,GPR7 antag conf,MCHR1 antag
Cc1nnc(Nc2ccc(C(=O)NCCO)cc2)c2ccccc12,-3,i,-10,103,i,i,.,.
CCc1ccccc1NC(=O)c1cc([N+](=O)[O-])ccc1N1CCOCC1,33*,405,-4,103,i,i,-4,5
CCC(C)(C(=O)NC1CCCCC1)N(C(=O)c1ccccn1)c1ccccc1 (centres undefined),3,343,-17,.,i,i,.,.
Cc1cccc(N2C(=O)c3cccc4c(N(C)CCO)ccc(c34)C2=O)c1,25*,362,-499,149,i,i,34*,53*
c1ccc(-n2ncc3c(NCc4ccco4)ncnc32)cc1,24*,257,-13,102,i,i,48*,44*
C=CCc1cc(Cl)ccc1OCCOCCN(C)C,40*,620,-10,96,i,i,8,12
COc1cc(/C=C2\SC(=S)N(NS(=O)(=O)c3ccccc3)C2=O)cc(OC)c1OC,-16,258,-14,97,i,i,.,.
O=C(Nc1ccc(Cl)c(S(=O)(=O)N2CCOCC2)c1)c1ccc(OCC2CCCO2)cc1 (centres undefined),41*,212,14,.,i,i,47*,90*
O=[N+]([O-])c1ccc(N2CCN(Cc3ccccc3)CC2)nc1,22*,202,-8,97,i,i,27*,19
CCOc1ccc(NC(=O)CCn2c(=S)oc3ccccc32)cc1,35*,569,-11,93,i,i,10,6
Cc1c(Cl)ccc2c1NC(=O)[C@]21N[C@@H](Cc2ccccc2)[C@H]2C(=O)N(c3ccc(F)cc3)C(=O)[C@H]21,36*,565,-1,102,i,i,67*,69*
COc1ccc(NC(=O)N(C)C[C@@H]2OCc3cnnn3CCCC(=O)N([C@H](C)CO)C[C@@H]2C)cc1,.,.,.,102,.,.,.,.
O=C(Nc1ccnn1C1CCN(C/C=C/c2ccccc2)CC1)c1ccccc1Cl,1,299,-1,104,i,i,.,.
CN(c1ccccc1)P(=O)(N(C)c1ccccc1)N(C)c1ccccc1,28*,310,-8,106,i,i,34*,37*
Nc1c(N(CCC2=CCCCC2)C(=O)CCCOc2ccccc2)c(=O)[nH]c(=O)n1Cc1ccccc1,.,922,.,108,i,i,.,.
CCC(C)(C(=O)NC1CCCC1)N(CC1CCCO1)C(=O)c1ccc2c(c1)OCO2 (centres undefined),0,626,0,.,i,i,.,.
C(=N\n1cnnc1)/c1ccccn1,-8,136,-9,99,i,i,.,.
CCCCCCCC(=O)N1CCN(c2cc3c(cc2F)c(=O)c(C(=O)O)cn3CC)CC1,-16,158,-12,106,i,i,.,.
O=C(NC(c1cccnc1)C(F)(F)F)c1cc(COc2ccc3c(c2)CCCC3)on1 (centres undefined),9,198,-7,108,i,i,.,.
